Hits are enriched below; roughly 4.2% of the tested compounds scored in any of these assays.
WT yeast gro inh: growth inhibition of WT strain, primary screen, mitochondrial fusion inhibitor project, WT and mutant strains, chemical genetic. inhibition, % at 10 µM. 190,000 tested, 2.1% active. mitochondrial fusion phenotypic screen. AID 1362, 2008; in the data active means inhibition above about 58%; tested in S. cerevisiae
SKKanGAS inh: S. pyogenes SKKanGAS growth inhibitors in kanamycin, primary screen, streptokinase expression inhibitor project, SKKanGAS strain, BacTiter-Glo luminescence; 6 h; inhibition, % at 7.5 µM; 300,000 tested, 1.3% active; AID 1662, 2009;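 active means mean replicate score, as percent of positive control median, at least 50; inconclusive means mean below 50 but one replicate at or above 50; inactive means mean and every replicate below 50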;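 further: strain carries kanamycin resistance gene driven by streptokinase promoter and grows in 40 µg/ml kanamycin; loss of luminescence reflects streptokinase promoter inhibition or plain growth inhibition; 0% = median of DMSO wells and 100% = positive control at its reference dose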
Cl transport mod: KCC2 cotransporter modulators, thallium flux, primary screen, cell-based, HEK293 KCC2, FluoZin-2 fluorescence, MLSMR; Solute carrier family 12 member 5 (Homo sapiens), Q9H2X9; KCC2 cells, thallium flux FluoZin-2 fluorescence; B-score of Tl+ flux slope (higher = more flux/activation; lower = inhibition) at 10 µM; 190,000 tested, 2.2% active; AID 1456, 2008;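 active means thallium flux slope and its plate-corrected score both differing from the plate sample mean at a set confidence after two filtering rounds, in either direction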;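 further: slope of fluorescence scaled to starting intensity during 10 to 20 s after thallium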
Rad51 HR inh: human RAD51 strand exchange inhibitors, primary screen, biochemical, fluorescence. DNA repair protein RAD51 homolog 1 (Homo sapiens), Q06609. hRad51 DNA strand exchange, fluorescence dequenching. inhibition, % at 10 µM. 200,000 tested, 0.085% active;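 active means inhibition above 40% at the single screening dose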;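 further: 0% = DMSO control wells and 100% = blanks with heterologous ssDNA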
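Read-out basis: percent inhibition relative to plate controls and blanks / Assay system: human Rad51 nucleoprotein filaments preassembled on unlabelled ssDNA / Timing: filaments 15 min 37 °C, then compound 30 min / Control set: per-plate controls and blanks / Technique: fluorescence dequenching at 485/520 nm / Compound: 10 µM final, single point / Also added: Fluorescein- and BHQ1-tagged 47-mer duplex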
Autophagy mod: autophagy modulators in MEF cells, primary screen, imaging, high-content, MEF GFP-LC3 | MEF GFP-LC3 puncta imaging; test concentration mostly 10 µM | calls only at 10 µM (by protocol) | 190,000 tested, 0.98% active;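 active means percentage of spot-positive cells more than 3 SD above its plate mean, without a fluorescence outlier flag or 80% toxicity; inconclusive means no clear call, values can overlap the other calls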;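 further: spot-positive cell cutoff set from DMSO-treated cells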
Insulin prom up: insulin promoter activators in MIN6 cells, imaging, high-content screening, mouse beta cells. AID 1625, 2009. 190,000 tested, 0.3% active. z-score at 5 µM. MIN6 insulin promoter-GFP reporter; stronger effect = higher value;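 active means z-score above 3 at 5 µM with at least 500 cells counted in the well; inconclusive means wells under 500 cells, flagged as cytotoxic or low count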
Active calls of the source: *; i = inactive; ? = inconclusive; . = no result shown; + = active, no number.

SMILES	WT yeast gro inh	SKKanGAS inh	Cl transport mod	Rad51 HR inh	Autophagy mod	Insulin prom up
Nc1c(C(=O)NCCN2CCOCC2)c2nc3ccccc3nc2n1-c1ccc2c(c1)OCO2	-2	18	-0.96	-5	+	0.45
O=C(CC1NCCNC1=O)Nc1ccc([N+](=O)[O-])cc1 (stereo not drawn)	12	-1	-1.2e-05	-7	i	0.34
O=c1cc(N2CCCCC2)c(-c2ccccc2)nn1Cc1ccc(F)cc1	83*	17	.	-14	i	-0.15
CCOc1cc(/C=N/NC(=O)C(=O)Nc2cc(Cl)ccc2C)ccc1O	-2	-10	-1	2	i	1.1
Nc1ccc(S(=O)(=O)N2CCC(Cc3ccccc3)CC2)cc1	.	-6	.	.	.	.
O=c1c2ccccc2[nH]c(=S)n1CCCN1CCN(c2ccccc2F)CC1	.	2	.	.	.	.
Cc1c(NCc2cc(Cl)ccc2O)c(=O)n(-c2ccccc2)n1C	-10	1	0.36	-2	i	-0.67
CC1CN(S(=O)(=O)c2ccc(CN3C(=O)c4cccnc4C3=O)s2)c2ccccc2O1 (stereo not drawn)	.	-6	.	.	.	.
COc1ccccc1NC(=O)C(=O)NNC(=O)c1ccco1	-3	3	8.3*	0	i	-0.81
COCCN(C(=S)Nc1cccc(OC)c1)C(C)c1cccs1 (stereo not drawn)	44	4	0.54	.	i	0.43
CN(C)CCCNC(=O)/C(=C\C=C\c1ccccc1)NC(=O)c1ccc([N+](=O)[O-])cc1	.	4	0.03	.	.	-0.17
CSc1nsc2nc(=O)c(/C=C3\C=Nc4ccccc43)c(N)n12	10	50*	-3.1*	-9	i	0.52
CCn1c(C)cc(/C=C2/SC(=S)NC2=O)c1C	21	11	-0.63	-38	i	1.1
CCOc1ccccc1C(=O)Nc1nccs1	5	-3	-0.87	134*	i	0.06
CCC(C(=O)OCC(=O)Nc1cccc(S(=O)(=O)NC2=NCCCCC2)c1)c1ccccc1 (stereo not drawn)	-10	12	.	29	i	4*
O=C1NC2(CCCCCC2)C(=O)N1Cc1ccccc1Cl	.	4	.	.	.	.
CCC(CC)C(=O)c1c[nH]c(C(=O)NCc2ccco2)c1	61*	3	-0.4	7	i	0.59
CCn1c(SCc2nc3ccccc3[nH]2)nnc1-c1ccccc1OC	-7	0	0.15	-6	i	-0.54
COc1ccc(NS(=O)(=O)c2cccc(C(=O)NCc3cccnc3)c2)cc1	.	6	.	.	.	.
c1ccc(NCc2nc3ccccc3n2CCOc2ccccc2)cc1	77*	11	-8.2e-05	-5	i	-0.01
Cc1ccccc1COC(=O)CNC(=O)c1sc2ccccc2c1Cl	.	37	.	.	.	.
Cc1nc2cc(-c3ccc(Cl)cc3)nn2c(C)c1CCC(=O)NC(C)c1ccc2c(c1)OCCO2 (stereo not drawn)	71*	26	0.013	0	i	-2.1
CC(C)CNC(=O)CN(c1cccc(Cl)c1)S(C)(=O)=O	9	6	1	-174	i	0.31
CC1=CC(C)(C)N(S(=O)(=O)c2ccc(F)cc2)c2ccc(C)cc21	81*	6	-1.3	3	i	.
CC(C)(C)c1ccc(NC(=O)CNC2CCCc3ccccc32)cc1 (stereo not drawn)	81*	-11	0.53	38	i	-0.61
SMILES	WT yeast gro inh	SKKanGAS inh	Cl transport mod	Rad51 HR inh	Autophagy mod	Insulin prom up
CC(C)=CCc1c(O)cc2oc3c(CC=C(C)C)c(O)c(O)c(CC=C(C)C)c3c(=O)c2c1O	.	101*	0.36	3	.	-4.1
O=[N+]([O-])c1cc(Cl)cc(/C=N/Nc2nc3ccccc3s2)c1O	54	82*	.	7	i	0.36
CCOC(OCC)c1cn(Cc2ccc3c(c2)C(=O)c2ccccc2C3=O)nn1	.	-8	.	.	.	.
CCOC(=O)/C(=N/Nc1ccc(C)cc1)S(=O)(=O)c1ccc(Cl)cc1	58	20	-1.1	-1	i	1.3
O=c1cc(-c2ccccc2Cl)oc2c(NS(=O)(=O)c3cc(Cl)cc(Cl)c3O)ccc(O)c12	44	109*	20*	12	i	0.32
COc1ccc(C(=O)/C(C#N)=N/Nc2cccc([N+](=O)[O-])c2)cc1	22	51*	-5*	-24	i	-1.4
O=C(NCc1ccc2c(c1)OCO2)c1ccc(CSCc2ccc(Cl)cc2)o1	59*	3	-0.35	14	i	-0.53
CCOc1ccc(CCNC(=O)C2CSC3(C)CCC(=O)N23)cc1OCC (stereo not drawn)	.	1	.	.	.	.
Cc1ccc(C(=O)NCCn2c(N)c(C#N)c3nc4ccccc4nc32)cc1	2	7	0.94	.	i	4.1*
N#C/C(C(=O)c1ccccc1)=C1/SC=C(N)N1c1ccccc1	16	.	1.8	-293	i	6*
COc1ccc(Br)cc1CN(C)CC(=O)Nc1ccccc1Cl	67*	2	0.0039	9	i	-0.03
O=C(Nc1ccncc1Cl)c1ccncc1	.	13	.	.	.	.
Brc1ccc(N=C/C=C/C=C/Nc2ccc(Br)cc2)cc1	37	.	2.6	-3	i	-0.15
COc1ccccc1NC(=S)NCCSc1ccc(C)cc1	71*	1	-1.4	-1	i	0.36
CC(=O)Nc1nc2ccccc2n1Cc1ccc(Cl)cc1	.	64*	0.61	24	.	-0.47
Cc1cc(Nc2cccc([N+](=O)[O-])c2)c2ccccc2n1	-2	-1	.	-6	i	-0.36
c1ccc2c(c1)oc1c(NCc3ccc4c(c3)OCO4)ncnc12	2	6	-5.1*	10	i	-0.1
CC(=O)OCC1=C(C(=O)O)N2C(=O)C(NC(=O)c3ccc(COc4cccc(Cl)c4Cl)o3)C2SC1 (stereo not drawn)	-2	72*	-1.4	-3	i	0.32
CC(C)(C)c1cc(C(F)(F)F)n2ncc(-c3ccccc3)c2n1	27	5	0.041	9	i	-0.09
O=C(COc1ccccc1[N+](=O)[O-])Nc1cc(Cl)ccc1C(=O)O	5	17	-1	.	i	0.71
COCCn1c(SCc2nnc(-c3ccccc3)o2)nc2sc3c(c2c1=O)CCC3	97*	14	.	0	i	0.53
Cc1ccc(Cl)cc1N1CCN(CC(=O)Nc2ccc(CN3CCCCC3)cc2)CC1	45	2	-0.69	-4	+	?
N#C/C(C(N)=O)=C1/SC=C(c2ccccc2)N1c1ccccc1	.	-1	-0.034	-9	.	0.15
Cc1ccc(-n2c3c(c(=O)[nH]c2=O)C(C(F)(F)F)(C(F)(F)F)NC(=O)N3)cc1	1	4	1.6	-10	i	3*
COc1ccc(/C=C(/NC(=O)/C=C/c2ccccc2)C(=O)NCCCCCC(=O)O)cc1	.	-9	2.2	.	.	.
Cc1cccc(OCCN2C(=O)C(=O)c3cc(C)ccc32)c1	13	7	0.13	5	+	-0.1
